The results in this text go back to ChEMBL document CHEMBL3351549, “Discovery of a Potent and Selective BCL-XL Inhibitor with in Vivo Activity” (ACS Med Chem Lett, 2014).

As a reminder, the Ki is the equilibrium dissociation constant of an inhibitor or competing ligand from its target. Usually EC50 stands for the concentration that produces a half-maximal response. One may read the Cmax as the maximum level reached in the sampled fluid or tissue. Broadly, the Tmax is the time at which the peak concentration occurs. In general, AUC refers to concentration integrated over time. For orientation: Kd means the free concentration of one partner at which half of the binding sites on the other are occupied at equilibrium, for simple one-to-one binding. High values mean a looser complex, low ones a tighter complex.

Activity calls are given as the source filed them. No cut-off for these calls is given here.

Data set [1] deals with T1, Bcl-2-like protein 1 (Homo sapiens, UniProt Q07817). The experiment in a line: Inhibition of BCL-XL (unknown origin) incubated for 1 hr by TR-FRET assay.
T1 sequence (Q07817 whole entry): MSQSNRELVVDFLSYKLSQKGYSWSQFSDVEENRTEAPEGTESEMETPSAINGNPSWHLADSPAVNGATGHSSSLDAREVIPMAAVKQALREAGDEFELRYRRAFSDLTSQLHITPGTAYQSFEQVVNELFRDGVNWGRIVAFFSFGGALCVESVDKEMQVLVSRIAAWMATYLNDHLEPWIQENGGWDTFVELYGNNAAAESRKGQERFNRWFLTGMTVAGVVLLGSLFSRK
The target of data set [2] is T1, Bcl-2-like protein 1. In words: Inhibition of BCL-XL (unknown origin) incubated for 1 hr in presence of 1% human serum by TR-FRET assay. Background: TR-FRET usually uses a lanthanide donor and a delayed reading to cut background.
The target in data set [3] is Apoptosis regulator Bcl-2 (Homo sapiens, UniProt P10415). The experiment in a line: Inhibition of BCL-2 (unknown origin) incubated for 1 hr by TR-FRET assay.
Sequence of Apoptosis regulator Bcl-2 (P10415 whole entry): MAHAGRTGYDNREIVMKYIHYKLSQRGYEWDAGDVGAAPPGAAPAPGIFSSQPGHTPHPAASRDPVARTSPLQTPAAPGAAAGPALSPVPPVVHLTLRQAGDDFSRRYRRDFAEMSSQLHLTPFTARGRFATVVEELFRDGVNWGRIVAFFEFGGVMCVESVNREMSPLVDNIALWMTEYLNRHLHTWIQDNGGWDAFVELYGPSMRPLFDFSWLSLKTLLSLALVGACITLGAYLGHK
The nature of data set [4]: Cytotoxicity against BCL-XL-dependent human NCI-H146 cells in presence of 10% human serum incubated for 48 hrs by Cell titerGlo reagent based assay. The note with it: NCI-H146, 48 h. It counts as functional. In general terms: In ATP-based viability assays light output follows the ATP content of the culture.
A short description of data set [5]: Cmax in SCID-Beige mouse at 5 mg/kg, ip. It is filed as ADME, organism-based. Set-up: dose 5 mg/kg, route intraperitoneal. The note with it: in vivo. In short, it runs like this: (§1)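 Nontumor-bearing SCID-Beige mice got a single IP dose of 5 mg/kg. Vehicle was 5% DMSO, 10% EtOH, 20% Cremophor ELP and 65% DSW. Pharmacokinetic parameters were taken from plasma exposure after the single dose.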

A short description of data set [6]: Tmax in SCID-Beige mouse at 5 mg/kg, ip. The settings on record: in vivo. It counts as ADME, organism-based. Also on record: dose 5 mg/kg, route intraperitoneal. In short, it runs like this:
as §1

Data set [7] in a line: AUC in SCID-Beige mouse at 5 mg/kg, ip. It is filed as ADME, organism-based. Set-up: dose 5 mg/kg, route intraperitoneal. The note with it: plasma. An outline of the steps: as §1
The nature of data set [8]: Drug concentration in SCID-Beige mouse at 5 mg/kg, ip after 12 hrs. It is filed as ADME, organism-based. Set-up: dose 5 mg/kg, route intraperitoneal. The settings on record: in vivo, read-out: Drug uptake. In short, it runs like this: as §1
The target in the next data set is T2, Bcl-2-like protein 2 (Homo sapiens, UniProt Q92843).
T2 sequence (Q92843 whole entry): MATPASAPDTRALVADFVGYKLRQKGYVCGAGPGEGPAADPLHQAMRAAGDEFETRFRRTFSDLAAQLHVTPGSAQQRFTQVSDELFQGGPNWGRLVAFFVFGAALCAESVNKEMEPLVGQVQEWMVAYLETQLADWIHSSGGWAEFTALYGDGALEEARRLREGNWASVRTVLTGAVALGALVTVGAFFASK
The experiment in a line: Binding affinity to BCL-W (unknown origin).

The target in data set [9] is Induced myeloid leukemia cell differentiation protein Mcl-1 (Homo sapiens, UniProt Q07820). In words: Binding affinity to MCL1 (unknown origin).
Sequence of Induced myeloid leukemia cell differentiation protein Mcl-1 (Q07820 whole entry): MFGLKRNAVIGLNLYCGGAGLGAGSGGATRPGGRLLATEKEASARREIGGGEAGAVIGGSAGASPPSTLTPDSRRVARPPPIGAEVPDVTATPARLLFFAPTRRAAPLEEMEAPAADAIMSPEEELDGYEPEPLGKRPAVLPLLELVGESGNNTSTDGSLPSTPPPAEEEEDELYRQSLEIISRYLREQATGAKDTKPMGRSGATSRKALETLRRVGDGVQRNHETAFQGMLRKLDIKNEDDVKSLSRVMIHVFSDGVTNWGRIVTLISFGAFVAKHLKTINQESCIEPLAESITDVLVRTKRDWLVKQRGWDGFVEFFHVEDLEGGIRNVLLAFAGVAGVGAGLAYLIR
The test system of data set [10] is Mus musculus. The experiment in a line: Reduction in platelets count in SCID-Beige mouse at 5 mg/kg, ip after 6 hrs. It counts as functional, organism-based. Also on record: dose 5 mg/kg. An outline of the steps:
(§2)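 Nontumor-bearing female SCID-Beige mice received a single IP dose of 5 mg/kg in the 5% DMSO/10% EtOH/20% Cremophor ELP/65% DSW vehicle. Blood was taken by retro-orbital bleed at regular intervals after dosing and platelets were counted.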

In data set [11] the test system is Mus musculus. The experiment in a line: Reduction in platelets count in SCID-Beige mouse at 5 mg/kg, ip after 72 hrs. It counts as functional, organism-based. Also on record: dose 5 mg/kg. An outline of the steps: as §2
A short description of data set [12]: Antitumor activity against BCL-XL-dependent human NCI-H146 cells xenografted in SCID-Beige mouse assessed as tumor growth inhibition at 5 mg/kg, ip for 14 days. It is filed as functional. The note with it: route intraperitoneal. An outline of the steps:
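Female SCID-Beige mice carried subcutaneous NCI-H146 xenografts and were dosed at 5 mg/kg IP QD ×14, or with an equal volume of vehicle (5% DMSO/10% EtOH/20% Cremophor ELP/65% DSW). There were 5 mice per time point. Tumor volume was calculated as W²·L·0.5 from perpendicular diameters and tracked over time. Treated and untreated groups were compared by Student's t test (p < 0.05).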

A short description of data set [13]: Cytotoxicity against BCL-XL-dependent human NCI-H146 cells in presence of 10% human serum.
Data set [14] has as its target T1, Bcl-2-like protein 1. The experiment in a line: Binding affinity to BCL-XL (unknown origin).

Take `O=C(Nc1nc2ccccc2s1)c1cccc2c1CN(c1nc(C(=O)O)c(CCCOc3ccc(-n4ncc5cncnc54)cc3)s1)CC2`: the inhibition constant (Ki) at Bcl-2-like protein 1 [1] stood at 0.042 nM; at Bcl-2-like protein 1 [2], 0.38 nM; in data set [3], 0.17 µM.
For `CN(C)CC#Cc1ccc(OCCCc2sc(N3CCc4cccc(C(=O)Nc5nc6ccccc6s5)c4C3)nc2C(=O)O)cc1`, the Ki on Bcl-2-like protein 1 [1] stood at 0.02 nM; at Bcl-2-like protein 1 [2] it was 0.28 nM. Also, the EC50 in data set [4] amounted to 0.6 µM.
Consider `CN(C)CC#Cc1ccc(OCCCc2sc(N3CCc4cccc(C(=O)Nc5nc6ccccc6s5)c4C3)nc2C(=O)O)c(F)c1` [A-1155463], for which the Ki is below 0.01 nM at Bcl-2-like protein 1 [1]; 0.1 nM on Bcl-2-like protein 1 [2]; 0.08 µM in data set [3]; 0.019 µM at Bcl-2-like protein 2; above 0.44 µM in data set [9]. In addition, in data set [4], the EC50 was 0.065 µM. In addition, the concentration in data set [5] peaked (Cmax) at 1.8 µM. Also, the Tmax in [6] came out at 2 h. Also, the area under the curve (AUC) in [7] stood at 9.19 µM·h. Further, in data set [8], the concentration at 12 h stood at 0.18 µM. For the same compound, the inhibition result in the data set with Mus musculus [10] was “Active”. In the data set on Mus musculus [11], the inhibition result was “inactive”. Also, the Imax in data set [12] is on record as 44%.
As to `CN(C)CC#Cc1cc(F)c(OCCCc2sc(N3CCc4cccc(C(=O)Nc5nc6ccccc6s5)c4C3)nc2C(=O)O)cc1F`, the Ki on Bcl-2-like protein 1 [1] was 0.03 nM; at Bcl-2-like protein 1 [2], 0.33 nM; in data set [3] it was 0.09 µM. For the same compound, the EC50 in data set [4] is 0.126 µM.
Turning to `O=C(Nc1nc2ccccc2s1)c1cccc2c1CN(c1nc(C(=O)O)c(CCCCOc3ccc(-n4ncc5cncnc54)cc3)s1)CC2`, the Ki at Bcl-2-like protein 1 [2] is 55.4 nM.
Regarding `CN1CCN(CCCNc2ncnc3c2cnn3-c2ccc(OCCCc3sc(N4CCc5cccc(C(=O)Nc6nc7ccccc7s6)c5C4)nc3C(=O)O)cc2)CC1`, the Ki on Bcl-2-like protein 1 [1] is below 0.01 nM; at Bcl-2-like protein 1 [2] it was 0.03 nM.
For the compound `CN(C)CC#Cc1ccc(OCCCc2sc(N3CCc4cccc(C(=O)Nc5nc6ccccc6s5)c4C3)nc2C(=O)O)cc1F`, the Ki at Bcl-2-like protein 1 [1] was 0.01 nM; on Bcl-2-like protein 1 [2], 1.12 nM; in data set [3], 0.088 µM. The EC50 in data set [4] is 0.051 µM.
For `NCc1ccc(OCCCc2sc(-c3ccc4c(c3)/C(=N/Nc3nc5ccccc5s3)CCC4)nc2C(=O)O)cc1`, the EC50 in data set [13] was determined as 0.55 µM.
As to `O=C(Nc1nc2ccccc2s1)c1cccc2c1CN(c1nc(C(=O)O)c(CCCOc3ccc(-n4cccn4)cc3)s1)CC2`, the Ki on Bcl-2-like protein 1 [1] was below 0.01 nM; at Bcl-2-like protein 1 [2], 0.99 nM; in data set [3], 0.15 µM.
Consider `O=C(Nc1nc2ccccc2s1)c1cccc2c1CN(c1nc(C(=O)O)c(CCCOc3cccc(-n4ncc5cncnc54)c3)s1)CC2`, for which the figures for the Ki (at Bcl-2-like protein 1 [1]; at Bcl-2-like protein 1 [2]; in [3]) were 0.34 nM, 10.4 nM and 0.22 µM, respectively.
As for `O=C(Nc1nc2ccccc2s1)c1cccc2c1CN(c1nc(C(=O)O)c(CCOc3ccc(-n4ncc5cncnc54)cc3)s1)CC2` [A-1107969], the Ki was determined as 12.4 nM at Bcl-2-like protein 1 [1], 320 nM at Bcl-2-like protein 1 [2] and 0.09 µM in data set [3].
On to `CN(C)CCCNc1ncnc2c1cnn2-c1ccc(OCCCc2sc(N3CCc4cccc(C(=O)Nc5nc6ccccc6s5)c4C3)nc2C(=O)O)cc1`, for which the Ki was below 0.01 nM on Bcl-2-like protein 1 [1] and 0.24 µM in data set [3].
Turning to `CN(C)CC#Cc1ccc(OCCCc2sc(N3CCc4cccc(C(=O)Nc5nc6ccccc6s5)c4C3)nc2C(=O)O)c(Cl)c1`, the Ki turned out to be 0.41 nM on Bcl-2-like protein 1 [2] and 0.28 µM in data set [3]. Further, the EC50 in [4] is 0.18 µM.
On Bcl-2-like protein 1 [14], `c1ccc(-n2ncc3cncnc32)cc1` displayed a Kd of 4000 µM.
On to `O=C(Nc1nc2ccccc2s1)c1cccc2c1CN(c1nc(C(=O)O)c(CCOc3cccc(-n4ncc5cncnc54)c3)s1)CC2`, for which the values for the Ki (at Bcl-2-like protein 1 [1]; on Bcl-2-like protein 1 [2]; in data set [3]) were 2.22 nM, 41.1 nM and 0.1 µM, respectively.
